This is an account of results in publication PMC2118488 (The Journal of Experimental Medicine, 2007).

Ends that are not written are not given here. ABA = azidobenzoic acid, photoreactive group linked to the lysine of the peptide

The test system of one assay is T1 thymocytes. Nature of the assay: Fetal thymic organ culture. The settings on record: high concentrations (100 μM shown in Fig. 1 D). The assay is classed as cell-based, mouse. A digest of the protocol:
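E15 fetal thymi from T1 β2m−/− Rag−/− TCR transgenic mice were cultured 7 d without peptide or with 1 μM exogenous peptide, with 0.2 μM and 100 μM also shown for two variants. Cells were stained for CD4, CD8α and/or CD8β and read by flow cytometry.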

Another assay has as its target H-2K^d (Mus musculus, UniProt P01902). Nature of the assay: Peptide binding to H-2K^d. The settings on record: unpublished data.
The subject of another assay is S14 thymocytes. Put plainly: Fetal thymic organ culture. The settings on record: S14 TCR transgenic FTOC. The assay is classed as cell-based, mouse. A digest of the protocol:
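Fetal thymi (E15) from Rag−/− β2m−/− S14 TCR transgenic mice were cultured for 7 d with peptide variants. Thymocytes were stained for CD4, CD8α and/or CD8β and analysed by flow cytometry.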

H-2K^d, sequence (P01887 21-119): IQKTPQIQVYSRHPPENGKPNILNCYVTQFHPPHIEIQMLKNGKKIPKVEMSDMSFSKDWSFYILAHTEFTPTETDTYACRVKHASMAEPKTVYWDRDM
H-2K^d, sequence (P01902 22-368): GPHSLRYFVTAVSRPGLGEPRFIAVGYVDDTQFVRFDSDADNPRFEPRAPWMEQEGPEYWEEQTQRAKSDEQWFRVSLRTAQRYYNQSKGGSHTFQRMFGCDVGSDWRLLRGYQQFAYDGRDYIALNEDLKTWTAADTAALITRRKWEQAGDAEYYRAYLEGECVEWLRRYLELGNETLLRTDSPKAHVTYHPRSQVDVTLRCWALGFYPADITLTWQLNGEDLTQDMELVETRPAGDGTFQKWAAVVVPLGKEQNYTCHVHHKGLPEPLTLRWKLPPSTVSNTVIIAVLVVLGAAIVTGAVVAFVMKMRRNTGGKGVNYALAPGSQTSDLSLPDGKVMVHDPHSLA

In the case of “4S: variant of SYIPSAEK(ABA)I with proline at position 4 replaced by serine (SYISSAEK(ABA)I)”, the “Selection outcome in FTOC at high peptide concentrations” value in the assay on T1 thymocytes is “could induce negative selection”. “4A: variant of SYIPSAEK(ABA)I with proline at position 4 replaced by alanine (SYIASAEK(ABA)I)”: in the assay with T1 thymocytes, the “Selection outcome in FTOC at high peptide concentrations” value is listed as “could induce negative selection”. Regarding “4L: variant of SYIPSAEK(ABA)I with proline at position 4 replaced by leucine (SYILSAEK(ABA)I)”, the “Affinity for H-2K^d relative to 4P” value with H-2K^d was “fivefold lower affinity than 4P”. For the same substance, the “Selecting potential in FTOC” value in the assay on S14 thymocytes is “threshold ligand”.
